Measurements gathered from unrelated publications.
BRAF: Serine/threonine-protein kinase B-raf (BRAF, Homo sapiens, UniProt P15056)

SMILES	target	observed	action	method	tested at	endpoint	value
Cc1nn(C)cc1-c1nc2c(N3CCN(Cc4ccc(Cl)cc4)CC3)c(Cl)cnc2[nH]1	Serine/threonine-protein kinase B-raf (BRAF, Homo sapiens, UniProt P15056, V600E)	binding		competition with immobilised ligand	1 µM	remaining binding	100%
C#Cc1n[nH]c2c(-c3cn(C(C)c4ccccn4)c(=O)[nH]c3=O)cc(F)cc12 (centres unmarked)	BRAF	enzyme activity	inhibitor		1 µM	inhibition	-2.7%
Nc1ncc(-c2nc(N3CCOCC3)nc(N3CCOCC3)n2)c(C(F)F)n1	BRAF	binding		competition with immobilised ligand	10 µM	remaining binding	36%
C#Cc1n[nH]c2c(-c3cn([C@@H](C)c4ccccc4)c(=O)[nH]c3=O)cc(F)cc12	BRAF	enzyme activity	inhibitor		0.1 µM	inhibition	-2.9%
Cn1cc(-c2cc(F)cc(N3CCn4c(cc5c4CCCC5)C3=O)c2CO)cc(Nc2ccc(N3CCN(C4COC4)CC3)cn2)c1=O	BRAF	enzyme activity	inhibitor		0.1 µM	inhibition	7%
O=c1[nH]c2ccccc2n1C1CCN(Cc2ccc(-c3[nH]c4cc5ncnc5cc4nc3-c3ccccc3)cc2)CC1	BRAF	cell-free assay			0.5 µM	remaining signal	101%
COc1ncccc1-c1cnn2ccc(N3CCN(C(=O)OC(C)C)CC3)nc12	BRAF	binding		competition with immobilised ligand	1 µM	remaining binding	100%
Cn1cncc1[C@@](O)(COc1ccc(C#N)cc1-c1ccc(OC(F)(F)F)cc1)c1ccc(C#N)cc1	BRAF	cell-free assay		competition with immobilised ligand	1 µM	remaining binding	100%
Cn1cc(-c2cccc(N3CCc4c(sc5c4CC(C)(C)C5)C3=O)c2CO)cc(Nc2ccncn2)c1=O	BRAF	enzyme activity	inhibitor		1 µM	inhibition	21%
N#CC1(c2ccccn2)CCN(Cc2cc(C(=O)O)c(=O)n3ccccc23)CC1	BRAF	cell-free assay		competition with immobilised ligand	1 µM	remaining binding	93%
CNS(=O)(=O)Nc1nccc(Cc2c(C)c3ccc(Oc4ncccn4)cc3oc2=O)c1F	BRAF	cell-free assay		competition with immobilised ligand	10 µM	inhibition	89%
